Like-named read-outs stand apart in the source and are kept apart here.
Tests used:
[1] = Stability in human liver microsomes; assay type: in vitro ADME; details: for Elimination rate constant (k): 1 μM compound, 1 mg/mL microsomal protein; for microsomal CLint at 1 μM: human
How it was run: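 Test compound incubated with human liver microsomes in potassium phosphate buffer. Samples taken at 5, 15, 30 and 60 min and analysed by LC-MS/MS. The elimination rate constant (k) was determined, and half-life (t1/2) and intrinsic clearance (CLint) were calculated from k.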

HCV 1b replicon = HCV 1b replicon system, block of HCV replication; assay type: cell-based; details: for EC90: read-out: HCV Replicon EC90
PBM cells [2] = assay: Cytotoxicity in PBM cells
[3] = Cytotoxicity in CEM cells; assay type: cell-based; details: human
PBM cells [4] = system: PBM cells
HCV [5] = details: cited from earlier work
HCV [6] = details: read-out: in vitro potency (EC50); cited from earlier work
[7] = Hepatitis C virus, read-out: HCV Replicon EC50, HCV 1b replicon system
[8] = Hepatitis C virus, read-out: HCV Replicon EC50

Row | SMILES | EC50 (HCV 1b replicon; [7]) [nM] | EC90 (HCV 1b replicon; Hepatitis C virus) [nM] | EC50 (HCV 1b replicon; [8]) [nM] | also measured
1 | COC(=O)N[C@H](C(=O)N1CCC[C@H]1c1nc(F)c(-c2ccc(-c3ccc(-c4[nH]c([C@@H]5CCCN5C(=O)[C@@H](NC(=O)OC)C(C)C)nc4F)cc3)cc2)[nH]1)C(C)C [Compound 5d] | 0.0068 ± 0.0033 | – | – | Elimination rate constant (k) [1]: 0.0056; microsomal CLint at 1 μM [1]: < 8.6 µL/min/mg; toxicity in primary human lymphocytes relative to reference compound 1 (PBM cells [2]): increased toxicity
2 | COC(=O)N[C@H](C(=O)N1CCC[C@H]1c1nc(-c2cccs2)c(-c2ccc(-c3ccc(-c4[nH]c([C@@H]5CCCN5C(=O)[C@@H](NC(=O)OC)C(C)C)nc4-c4cccs4)cc3)cc2)[nH]1)C(C)C [Compound 8] | 0.1 | – | – | –
3 | COC(=O)N[C@H](C(=O)N1C[C@@H](N=[N+]=[N-])C[C@H]1c1ncc(-c2ccc(-c3ccc(-c4cnc([C@@H]5C[C@H](N=[N+]=[N-])CN5C(=O)[C@@H](NC(=O)OC)C(C)C)[nH]4)cc3)cc2)[nH]1)C(C)C [Compound 9] | 0.023 | 0.0352 | – | –
4 | COC(=O)N[C@H](C(=O)N1C[C@H](n2cc(-c3ccccc3)nn2)C[C@H]1c1ncc(-c2ccc(-c3ccc(-c4cnc([C@@H]5C[C@@H](n6cc(-c7ccccc7)nn6)CN5C(=O)[C@@H](NC(=O)OC)C(C)C)[nH]4)cc3)cc2)[nH]1)C(C)C [Compound 11] | – | 9.2 | 2.7 | –
5 | COC(=O)N[C@H](C(=O)N1C[C@H](N=[N+]=[N-])C[C@H]1c1ncc(-c2ccc(-c3ccc(-c4cnc([C@@H]5C[C@@H](N=[N+]=[N-])CN5C(=O)[C@@H](NC(=O)OC)C(C)C)[nH]4)cc3)cc2)[nH]1)C(C)C [Compound 10] | 0.0095 | 0.0542 ± 0.0341 | – | EC50 (HCV 1b replicon; read-out: HCV Replicon EC50, HCV 1b replicon system): 0.0184 ± 0.0126 nM
6 | COC(=O)N[C@H](C(=O)N1C[C@@H](N=[N+]=[N-])C[C@H]1c1nc(Br)c(-c2ccc(-c3ccc(-c4[nH]c([C@@H]5C[C@H](N=[N+]=[N-])CN5C(=O)[C@@H](NC(=O)OC)C(C)C)nc4Br)cc3)cc2)[nH]1)C(C)C [Compound 19] | – | 0.0553 | 0.0083 | –
7 | COC(=O)N[C@H](C(=O)N1C[C@@H](N=[N+]=[N-])C[C@H]1c1nc(Cl)c(-c2ccc(-c3ccc(-c4[nH]c([C@@H]5C[C@H](N=[N+]=[N-])CN5C(=O)[C@@H](NC(=O)OC)C(C)C)nc4Cl)cc3)cc2)[nH]1)C(C)C [Compound 18] | – | 0.0746 | 0.0112 | –
8 | COC(=O)N[C@H](C(=O)N1C[C@H](N=[N+]=[N-])C[C@H]1c1ncc(-c2ccc(-c3ccc(-c4[nH]c([C@@H]5C[C@@H](N=[N+]=[N-])CN5C(=O)[C@@H](NC(=O)OC)C(C)C)nc4Cl)cc3)cc2)[nH]1)C(C)C [Compound 16] | 0.0063 | – | – | –
9 | COC(=O)N[C@H](C(=O)N1C[C@H](n2cc(C(=O)OC)nn2)C[C@H]1c1ncc(-c2ccc(-c3ccc(-c4cnc([C@@H]5C[C@@H](n6cc(C(=O)OC)nn6)CN5C(=O)[C@@H](NC(=O)OC)C(C)C)[nH]4)cc3)cc2)[nH]1)C(C)C [Compound 12] | – | 0.0428 | 0.0118 | –
10 | COC(=O)N[C@H](C(=O)N1CCC[C@H]1c1nc(-c2ccccc2)c(-c2ccc(-c3ccc(-c4[nH]c([C@@H]5CCCN5C(=O)[C@@H](NC(=O)OC)C(C)C)nc4-c4ccccc4)cc3)cc2)[nH]1)C(C)C [Compound 6] | 0.2 | – | – | –
11 | COC(=O)N[C@H](C(=O)N1C[C@@H](n2cc(C(=O)OC)nn2)C[C@H]1c1ncc(-c2ccc(-c3ccc(-c4cnc([C@@H]5C[C@H](n6cc(C(=O)OC)nn6)CN5C(=O)[C@@H](NC(=O)OC)C(C)C)[nH]4)cc3)cc2)[nH]1)C(C)C [Compound 14] | – | > 10 | > 10 | –
12 | COC(=O)N[C@H](C(=O)N1C[C@@H](n2cc(-c3ccccc3)nn2)C[C@H]1c1ncc(-c2ccc(-c3ccc(-c4cnc([C@@H]5C[C@H](n6cc(-c7ccccc7)nn6)CN5C(=O)[C@@H](NC(=O)OC)C(C)C)[nH]4)cc3)cc2)[nH]1)C(C)C [Compound 13] | – | > 10 | – | CC50 [3]: > 100000 nM
13 | COC(=O)N[C@H](C(=O)N1CCC[C@H]1c1nc(I)c(-c2ccc(-c3ccc(-c4[nH]c([C@@H]5CCCN5C(=O)[C@@H](NC(=O)OC)C(C)C)nc4I)cc3)cc2)[nH]1)C(C)C [Compound 5c] | 0.0055 ± 0.0019 | – | – | toxicity in primary human lymphocytes relative to reference compound 1 (PBM cells [4]): increased toxicity; Elimination rate constant (k) [1]: 0.018
14 | COC(=O)N[C@H](C(=O)N1C[C@H](N=[N+]=[N-])C[C@H]1c1nc(Br)c(-c2ccc(-c3ccc(-c4[nH]c([C@@H]5C[C@@H](N=[N+]=[N-])CN5C(=O)[C@@H](NC(=O)OC)C(C)C)nc4Br)cc3)cc2)[nH]1)C(C)C [Compound 17] | – | 0.0216 | 0.0026 | –
15 | COC(=O)N[C@H](C(=O)N1CCC[C@H]1c1nc(-c2ccco2)c(-c2ccc(-c3ccc(-c4[nH]c([C@@H]5CCCN5C(=O)[C@@H](NC(=O)OC)C(C)C)nc4-c4ccco4)cc3)cc2)[nH]1)C(C)C [Compound 7] | 0.026 | – | – | –
16 | COC(=O)N[C@H](C(=O)N1CCC[C@H]1c1nc(Cl)c(-c2ccc(-c3ccc(-c4[nH]c([C@@H]5CCCN5C(=O)[C@@H](NC(=O)OC)C(C)C)nc4Cl)cc3)cc2)[nH]1)C(C)C [Compound 5b] | 0.0064 ± 0.003 | – | – | Elimination rate constant (k) [1]: 0.0058; microsomal CLint at 1 μM [1]: < 8.6 µL/min/mg
17 | COC(=O)N[C@H](C(=O)N1CCC[C@H]1c1nc(Br)c(-c2ccc(-c3ccc(-c4[nH]c([C@@H]5CCCN5C(=O)[C@@H](NC(=O)OC)C(C)C)nc4Br)cc3)cc2)[nH]1)C(C)C [Compound 5a] | 0.0059 ± 0.0039 | – | – | Elimination rate constant (k) [1]: 0.01
18 | COC(=O)N[C@H](C(=O)N1C[C@H](N=[N+]=[N-])C[C@H]1c1nc(Cl)c(-c2ccc(-c3ccc(-c4[nH]c([C@@H]5C[C@@H](N=[N+]=[N-])CN5C(=O)[C@@H](NC(=O)OC)C(C)C)nc4Cl)cc3)cc2)[nH]1)C(C)C [Compound 15] | – | 0.0096 | 0.0047 | –
19 | COC(=O)N[C@H](C(=O)N1CCC[C@H]1c1ncc(-c2ccc(-c3ccc(-c4cnc([C@@H]5CCCN5C(=O)[C@@H](NC(=O)OC)C(C)C)[nH]4)cc3)cc2)[nH]1)C(C)C [BMS-790052] | 0.0042 ± 0.0015 | – | – | Elimination rate constant (k) [1]: 0.012; viral load decline (HCV [5]; after a single 100 mg dose): ≈ 3.3 log10; toxicity after single dose (HCV [5]; single 100 mg dose): no signs of toxicity; EC50 (HCV [6]): ≤ 0.05 nM
20 | COC(=O)N[C@H](C(=O)N1CCC[C@H]1c1ncc(-c2ccc(-c3ccc(-c4[nH]c([C@@H]5CCCN5C(=O)[C@@H](NC(=O)OC)C(C)C)nc4F)cc3)cc2)[nH]1)C(C)C [Compound 5e] | 0.0144 ± 0.004 | – | – | –

Source: PMC3389222 (Bioorganic & medicinal chemistry letters, 2012)
